pIC50: −log10 of the molar value. The source made the active and inactive calls. No rule for the calls is given here.
Key:
[1] = molecular target: Triosephosphate isomerase, glycosomal (Trypanosoma cruzi, UniProt P52270); assay: Inhibition of Trypanosoma cruzi triosephosphate isomerase after 2 hrs
Procedure, shortened: (§1)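 Recombinant E. coli-expressed enzyme, dialyzed into 100 mM triethanolamine/10 mM EDTA pH 7.4, was incubated with compound (DMSO stock) in 100 mM triethanolamine, 10 mM EDTA, pH 7.4, 10% DMSO at 36 °C for 2 h. An aliquot was then assayed for activity (glyceraldehyde 3-phosphate to dihydroxyacetone phosphate, α-glycerol phosphate dehydrogenase-coupled) with 5 ng enzyme. Irreversible inhibition was scored as loss of activity; means of two experiments.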

[2] = molecular target: Triosephosphate isomerase, glycosomal (Trypanosoma cruzi) (UniProt P52270); assay: Inhibition of Trypanosoma cruzi triosephosphate isomerase at 400 uM after 2 hrs; procedure, shortened: as §1
[3] = molecular target: Triosephosphate isomerase (Homo sapiens) (UniProt P60174); assay: Inhibition of human triosephosphate isomerase at 100 uM after 2 hrs; procedure, shortened: as §1
[4] = test system: Trypanosoma cruzi; assay: Antiparasitic activity against Trypanosoma cruzi T2 epimastigotes assessed as growth inhibition at 25 uM after 5 days; format: functional; conditions: for inhibition of growth at 25 µM: T2, 120 h, read-out: GI
Procedure, shortened: (§2)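 Late-log epimastigotes were grown axenically at 28 °C in BHI-tryptose with 5% fetal calf serum and seeded at 2×10^6/mL in medium containing compound (DMSO stock; final DMSO ≤1%, 1% DMSO control). Growth was read as A590 at day 0 and day 5. Inhibition = {1 − [(Ap − A0p)/(Ac − A0c)]} × 100. Means of two experiments.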

[5] = molecular target: Triosephosphate isomerase, glycosomal (Trypanosoma cruzi) (UniProt P52270); assay: Inhibition of Trypanosoma cruzi triosephosphate isomerase at 100 uM after 2 hrs; procedure, shortened: as §1
[6] = test system: Trypanosoma cruzi; assay: Antiparasitic activity against Trypanosoma cruzi T2 epimastigotes assessed as growth inhibition; format: functional; conditions: read-out: ID50 (the source's name)
Procedure, shortened: (§3)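 Epimastigotes were cultured at 28 °C in BHI-tryptose plus 5% fetal calf serum and seeded at 2×10^6/mL with increasing compound concentrations (from DMSO stock; final DMSO ≤1%). Growth was followed as A590 against untreated controls. ID50 was the concentration halving absorbance relative to controls. Means of two experiments.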

[7] = Selectivity for Trypanosoma cruzi triosephosphate isomerase over human triosephosphate isomerase
[8] = test system: Trypanosoma cruzi; assay: Antiparasitic activity against Trypanosoma cruzi CLB epimastigotes assessed as growth inhibition at 25 uM after 5 days; format: functional; conditions: 120 h, read-out: GI; procedure, shortened: as §2
[9] = test system: Trypanosoma cruzi; assay: Antiparasitic activity against Trypanosoma cruzi CLB epimastigotes assessed as growth inhibition; format: functional; conditions: read-out: ID50 (the source's name); procedure, shortened: as §3
[10] = test system: Trypanosoma cruzi; assay: Antiparasitic activity against Trypanosoma cruzi Y epimastigotes assessed as growth inhibition at 25 uM after 5 days; format: functional; conditions: 120 h, read-out: GI; procedure, shortened: as §2
[11] = test system: Trypanosoma cruzi; assay: Antiparasitic activity against Trypanosoma cruzi Y epimastigotes assessed as growth inhibition; format: functional; conditions: read-out: ID50 (the source's name); procedure, shortened: as §3

Chain of Triosephosphate isomerase, glycosomal (Trypanosoma cruzi) (P52270 whole entry): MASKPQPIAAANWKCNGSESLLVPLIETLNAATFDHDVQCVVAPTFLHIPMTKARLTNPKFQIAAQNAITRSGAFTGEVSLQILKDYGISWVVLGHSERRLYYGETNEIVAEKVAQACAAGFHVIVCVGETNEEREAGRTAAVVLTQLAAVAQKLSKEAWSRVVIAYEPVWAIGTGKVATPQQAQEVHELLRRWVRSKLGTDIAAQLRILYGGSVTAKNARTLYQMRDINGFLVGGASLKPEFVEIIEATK
Chain of Triosephosphate isomerase, glycosomal (P52270 whole entry): as above
Chain of Triosephosphate isomerase (Homo sapiens) (P60174 whole entry): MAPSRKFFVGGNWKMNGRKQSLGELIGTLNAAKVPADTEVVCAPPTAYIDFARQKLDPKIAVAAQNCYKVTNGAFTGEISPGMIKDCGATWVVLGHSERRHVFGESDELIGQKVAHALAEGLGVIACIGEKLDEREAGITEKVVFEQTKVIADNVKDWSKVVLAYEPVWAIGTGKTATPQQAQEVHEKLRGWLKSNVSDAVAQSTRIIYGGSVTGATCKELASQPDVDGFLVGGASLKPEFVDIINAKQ

O=C1C(=Cc2ccc([N+](=O)[O-])o2)C(=O)N(Cc2ccccc2)S(=O)(=O)N1Cc1ccccc1
pIC50 [1]: 4.89
inhibition [2]: 82%
inhibition [3]: 0%
inhibition of growth at 25 µM [4]: 20.8%
inhibition [5]: 82%
pIC50 [6]: 4.30
Ratio [7]: > 4

O/N=C1/C=CC(C=Cc2ccc(Cl)cc2)=C/C1=N/O
inhibition of growth at 25 µM [8]: 100%
inhibition [2]: 73%
Activity [4]: Active
inhibition [5]: 25%
Ratio [7]: > 4
pIC50 [9]: 5.30

[O-][n+]1c2ccc(O)cc2[n+]([O-])c2cc(Cl)c(Cl)cc21
inhibition of growth at 25 µM [8]: 100%
pIC50 [1]: 4.59
inhibition [2]: 84%
inhibition [3]: 0%
inhibition of growth at 25 µM [4]: 100%
inhibition [5]: 73%
inhibition of growth at 25 µM [10]: 100%
pIC50 [6]: 5.54
pIC50 [11]: 5.26
Ratio [7]: > 4
pIC50 [9]: 5.70

O/N=C1C=CC(/C=C/c2ccccc2)=CC/1=N/O
inhibition of growth at 25 µM [8]: 100%
inhibition [2]: 77%
Activity [4]: Active
inhibition [5]: 8%
Ratio [7]: > 4
pIC50 [9]: 5.33

O=c1oc(-c2ccccc2)ns1
pIC50 [1]: 5.00
inhibition [2]: 96%
inhibition [3]: 0%
inhibition of growth at 25 µM [4]: 59%
inhibition [5]: 81%
pIC50 [6]: 4.66
Ratio [7]: > 4

Cc1ccc(-c2nsc(=O)[nH]2)cc1
pIC50 [1]: 5.46
inhibition [2]: 95%
inhibition [3]: 59%
inhibition of growth at 25 µM [4]: 0%
inhibition [5]: 98%
pIC50 [6]: < 4.60
